Laboratory results: ChEMBL document CHEMBL3616464, “One-pot synthesis of podophyllotoxin-thiourea congeners by employing NH₂SO₃H/NaI: Anticancer activity, DNA topoisomerase-II inhibition, and apoptosis inducing agents” (Bioorg Med Chem Lett, 2015)
The source made the active and inactive calls. The calls are words filed in the database; no cut-off is given here.

Legend:
A549 [1] = assay: Cytotoxicity against human A549 cells after 48 hrs by MTT assay; type: functional, cell-based; settings: A549, 48 h
DU-145 [2] = assay: Cytotoxicity against human DU145 cells after 48 hrs by MTT assay; type: functional, cell-based; settings: DU-145, 48 h
[3] = Cytotoxicity against human RWPE1 cells after 48 hrs by MTT assay; type: cell-based; settings: RWPE-1, 48 h
LNCaP [4] = assay: Cytotoxicity against human LNCAP cells after 48 hrs by MTT assay; type: functional, cell-based
[5] = Cytotoxicity against human HGC cells after 48 hrs by MTT assay; type: functional, cell-based
MDA-MB-231 [6] = assay: Cytotoxicity against human MDA-MB-231 cells after 48 hrs by MTT assay; type: functional, cell-based; settings: MDA-MB-231, 48 h
[7] = Therapeutic index, ratio of IC50 for human RWPE1 cells to IC50 for human DU145 cells; type: cell-based; settings: RWPE1 cells versus DU145 cells, read-out: Ratio IC50
Summary of the method: (§1)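 Selectivity expressed as the fold by which the IC50 in normal prostate epithelial RWPE-1 cells exceeds the IC50 in the prostate cancer line (DU-145 or LNCaP).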

[8] = Therapeutic index, ratio of IC50 for human RWPE1 cells to IC50 for human LNCAP cells; type: cell-based; settings: RWPE1 cells versus LNCAP cells, read-out: Ratio IC50; summary of the method: as §1
LNCaP [9] = assay: Cytotoxicity against human LNCAP cells at 100 uM after 48 hrs by MTT assay; type: functional, cell-based
HGC = assay: Cytotoxicity against human HGC cells at 100 uM after 48 hrs by MTT assay; type: functional, cell-based
MDA-MB-231 [10] = assay: Cytotoxicity against human MDA-MB-231 cells at 100 uM after 48 hrs by MTT assay; type: functional, cell-based
A549 [11] = assay: Cytotoxicity against human A549 cells at 100 uM after 48 hrs by MTT assay; type: functional, cell-based
DU-145 [12] = assay: Cytotoxicity against human DU145 cells at 100 uM after 48 hrs by MTT assay; type: functional, cell-based
[13] = Cytotoxicity against human RWPE1 cells at 100 uM after 48 hrs by MTT assay; type: cell-based; settings: rwpe-1, 48 h
[14] = target: DNA topoisomerase 2-alpha (Homo sapiens) (UniProt P11388); assay: Inhibition of topoisomerase-2 (unknown origin) using kDNA assessed as increase of catenated kDNA level at 100 uM after 10 mins using ethidium bromide staining by agarose gel electrophoresis
Summary of the method: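 Drug-screening kit decatenation assay: catenated DNA incubated with topoisomerase II (5 units) and test agent, with etoposide as reference. Products were resolved by gel and visualised. Inhibition was judged by catenated DNA remaining in the wells, compared with nicked circular, relaxed circular or linear DNA forms.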

Sequence of DNA topoisomerase 2-alpha (Homo sapiens) (P11388 whole entry): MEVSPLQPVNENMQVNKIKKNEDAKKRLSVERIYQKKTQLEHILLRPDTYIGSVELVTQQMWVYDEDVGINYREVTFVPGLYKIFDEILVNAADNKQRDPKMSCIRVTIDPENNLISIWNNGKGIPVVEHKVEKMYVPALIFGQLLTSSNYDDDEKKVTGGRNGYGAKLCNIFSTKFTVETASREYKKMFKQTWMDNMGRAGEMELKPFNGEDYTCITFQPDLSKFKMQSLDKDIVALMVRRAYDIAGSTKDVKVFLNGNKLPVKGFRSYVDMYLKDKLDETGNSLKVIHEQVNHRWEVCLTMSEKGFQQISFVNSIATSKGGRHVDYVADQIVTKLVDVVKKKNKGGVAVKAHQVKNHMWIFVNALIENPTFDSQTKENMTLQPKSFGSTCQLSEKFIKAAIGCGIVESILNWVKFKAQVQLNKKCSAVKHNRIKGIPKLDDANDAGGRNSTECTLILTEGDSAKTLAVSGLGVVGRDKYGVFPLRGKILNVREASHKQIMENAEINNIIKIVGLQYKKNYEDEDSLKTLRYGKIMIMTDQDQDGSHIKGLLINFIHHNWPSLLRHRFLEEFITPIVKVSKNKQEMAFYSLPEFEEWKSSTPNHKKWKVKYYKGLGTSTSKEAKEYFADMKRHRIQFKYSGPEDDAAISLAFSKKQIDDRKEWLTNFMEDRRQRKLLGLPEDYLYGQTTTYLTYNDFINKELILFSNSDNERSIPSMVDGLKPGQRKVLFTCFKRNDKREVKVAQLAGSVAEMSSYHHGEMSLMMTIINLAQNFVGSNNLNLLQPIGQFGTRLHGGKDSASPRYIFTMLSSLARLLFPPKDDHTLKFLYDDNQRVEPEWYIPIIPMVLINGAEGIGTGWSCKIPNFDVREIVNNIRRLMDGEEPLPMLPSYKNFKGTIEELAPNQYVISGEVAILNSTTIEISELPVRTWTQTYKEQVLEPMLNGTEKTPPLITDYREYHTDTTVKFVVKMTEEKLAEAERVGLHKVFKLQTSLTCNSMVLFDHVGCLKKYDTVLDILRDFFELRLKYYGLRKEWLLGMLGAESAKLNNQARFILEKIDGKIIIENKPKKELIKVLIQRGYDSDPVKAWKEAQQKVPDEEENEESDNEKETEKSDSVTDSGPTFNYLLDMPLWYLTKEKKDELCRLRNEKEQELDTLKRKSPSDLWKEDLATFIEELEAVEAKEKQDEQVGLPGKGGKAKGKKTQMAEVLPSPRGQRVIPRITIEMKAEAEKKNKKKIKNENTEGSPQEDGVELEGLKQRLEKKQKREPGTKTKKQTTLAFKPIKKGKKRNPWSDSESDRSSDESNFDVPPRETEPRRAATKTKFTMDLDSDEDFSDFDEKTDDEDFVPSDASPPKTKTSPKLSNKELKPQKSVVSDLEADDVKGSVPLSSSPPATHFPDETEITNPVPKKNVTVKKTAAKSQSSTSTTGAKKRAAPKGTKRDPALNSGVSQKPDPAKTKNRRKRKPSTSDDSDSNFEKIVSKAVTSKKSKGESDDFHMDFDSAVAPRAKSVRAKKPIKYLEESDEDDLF

Compound | IC50 (A549 [1]) [µM] | IC50 (DU-145 [2]) [µM] | IC50 [3] [µM] | IC50 (LNCaP [4]) [µM] | IC50 [5] [µM] | IC50 (MDA-MB-231 [6]) [µM] | selectivity ratio [7] | selectivity ratio [8] | Activity (LNCaP [9]) | Activity (HGC) | Activity (MDA-MB-231 [10]) | Activity (A549 [11]) | Activity (DU-145 [12]) | Activity [13] | inhibition [14]
CCOC(=O)c1ccc(NC(=S)N[C@@H]2c3cc4c(cc3[C@@H](c3cc(OC)c(OC)c(OC)c3)[C@H]3C(=O)OC[C@@H]32)OCO4)cc1 | > 100 | 2.37 | 64 | 5.49 | 45.4 | > 100 | 27 | 11.6 |  |  |  |  |  |  | 
COc1cc([C@@H]2c3cc4c(cc3[C@@H](NC(=S)Nc3ccc(C(C)C)cc3)[C@H]3COC(=O)[C@H]23)OCO4)cc(OC)c1OC | 62 | 59.9 | > 100 | 84.8 | > 100 | > 100 |  |  |  |  |  |  |  |  | 
COc1cc([C@@H]2c3cc4c(cc3[C@@H](NC(=S)Nc3ccc(OCc5ccccc5)cc3)[C@H]3COC(=O)[C@H]23)OCO4)cc(OC)c1OC |  |  |  |  |  |  |  |  | inactive | inactive | inactive | inactive | inactive | Non-toxic | 
COc1cc([C@@H]2c3cc4c(cc3[C@@H](NC(=S)Nc3ccccc3F)[C@H]3COC(=O)[C@H]23)OCO4)cc(OC)c1OC |  | 63.3 | > 100 | > 100 | 22.4 | > 100 |  |  |  |  |  | inactive |  |  | 
COc1cc(NC(=S)N[C@@H]2c3cc4c(cc3[C@@H](c3cc(OC)c(OC)c(OC)c3)[C@H]3C(=O)OC[C@@H]32)OCO4)cc(OC)c1 |  |  |  |  |  |  |  |  | inactive | inactive | inactive | inactive | inactive | Non-toxic | 
COc1cc([C@@H]2c3cc4c(cc3[C@@H](NC(=S)Nc3c(C)cc(C)cc3C)[C@H]3COC(=O)[C@H]23)OCO4)cc(OC)c1OC |  | 10.6 | 71.7 | 39.8 | 60.3 | 19.4 | 6.8 | 1.8 |  |  |  | inactive |  |  | 
COc1cc([C@@H]2c3cc4c(cc3[C@@H](NC(=S)Nc3ccc(C#N)cc3)[C@H]3COC(=O)[C@H]23)OCO4)cc(OC)c1OC |  |  |  |  |  |  |  |  | inactive | inactive | inactive | inactive | inactive |  | 
COc1cc([C@@H]2c3cc4c(cc3[C@@H](NC(=S)Nc3ccc(C(F)(F)F)cc3)[C@H]3COC(=O)[C@H]23)OCO4)cc(OC)c1OC | 14.8 | 1.96 | 16.9 | 3.56 | 56.8 | 7.58 | 8.6 | 4.7 |  |  |  |  |  |  | Active
COc1cc([C@@H]2c3cc4c(cc3[C@@H](NC(=S)Nc3cccc(F)c3)[C@H]3COC(=O)[C@H]23)OCO4)cc(OC)c1OC |  |  |  |  |  |  |  |  | inactive | inactive | inactive | inactive | inactive | Non-toxic | 
COc1cc([C@@H]2c3cc4c(cc3[C@@H](NC(=S)Nc3cccc(C(F)(F)F)c3)[C@H]3COC(=O)[C@H]23)OCO4)cc(OC)c1OC |  | 21 | > 100 | 22.2 | 12.9 | 17.9 |  |  |  |  |  | inactive |  |  | 
COc1cc([N+](=O)[O-])ccc1NC(=S)N[C@@H]1c2cc3c(cc2[C@@H](c2cc(OC)c(OC)c(OC)c2)[C@H]2C(=O)OC[C@@H]21)OCO3 |  |  |  |  |  |  |  |  | inactive | inactive | inactive | inactive | inactive | Non-toxic | 
COc1cc([C@@H]2c3cc4c(cc3[C@@H](NC(=S)Nc3ccc(F)cc3)[C@H]3COC(=O)[C@H]23)OCO4)cc(OC)c1OC |  |  |  |  |  |  |  |  | inactive | inactive | inactive | inactive | inactive | Non-toxic | 
COc1cc([C@@H]2c3cc4c(cc3[C@@H](NC(=S)Nc3ccc(Cl)c(Cl)c3)[C@H]3COC(=O)[C@H]23)OCO4)cc(OC)c1OC |  | 14.1 | > 100 | 20 | 86.1 | 11.9 |  |  |  |  |  | inactive |  |  | 
COc1cc([C@@H]2c3cc4c(cc3[C@H](O)[C@H]3COC(=O)[C@H]23)OCO4)cc(OC)c1OC [PODOFILOX] | 129 |  |  |  |  |  |  |  |  |  |  |  |  |  | 
COc1ccc(NC(=S)N[C@@H]2c3cc4c(cc3[C@@H](c3cc(OC)c(OC)c(OC)c3)[C@H]3C(=O)OC[C@@H]32)OCO4)cc1OC | 65.5 | 58.8 | > 100 | > 100 | 23.7 | > 100 |  |  |  |  |  |  |  |  | 
COc1cc([C@@H]2c3cc4c(cc3[C@@H](O[C@@H]3O[C@@H]5CO[C@@H](C)O[C@H]5[C@H](O)[C@H]3O)[C@H]3COC(=O)[C@H]23)OCO4)cc(OC)c1O [ETOPOSIDE] | 38.5 | 5.21 | 27.6 | 50.3 | 10.9 | 49.4 | 5.3 |  |  |  |  |  |  |  | Active
COc1ccc(NC(=S)N[C@@H]2c3cc4c(cc3[C@@H](c3cc(OC)c(OC)c(OC)c3)[C@H]3C(=O)OC[C@@H]32)OCO4)c([N+](=O)[O-])c1 | 35.1 | 12.2 | 78.4 | 25.6 | 33.4 | 39.8 | 6.4 | 3.1 |  |  |  |  |  |  | 
COc1ccc(NC(=S)N[C@@H]2c3cc4c(cc3[C@@H](c3cc(OC)c(OC)c(OC)c3)[C@H]3C(=O)OC[C@@H]32)OCO4)c(OC)c1 |  |  |  |  |  |  |  |  | inactive | inactive | inactive | inactive | inactive | Non-toxic | 
COc1cc([C@@H]2c3cc4c(cc3[C@@H](NC(=S)Nc3ccccc3C(F)(F)F)[C@H]3COC(=O)[C@H]23)OCO4)cc(OC)c1OC | > 100 | 2.34 | 44.5 | 12.9 | 86 | 85.7 | 19 | 3.4 |  |  |  |  |  |  | 
COc1cc([C@@H]2c3cc4c(cc3[C@@H](NC(=S)Nc3ccc([N+](=O)[O-])cc3)[C@H]3COC(=O)[C@H]23)OCO4)cc(OC)c1OC | 44 | 7.89 | 56.7 | 53.1 | 69.6 | 31.8 | 7.2 |  |  |  |  |  |  |  | 
COc1ccc(OC)c(NC(=S)N[C@@H]2c3cc4c(cc3[C@@H](c3cc(OC)c(OC)c(OC)c3)[C@H]3C(=O)OC[C@@H]32)OCO4)c1 |  |  |  |  |  |  |  |  | inactive | inactive | inactive | inactive | inactive | Non-toxic | 
COc1cc(NC(=S)N[C@@H]2c3cc4c(cc3[C@@H](c3cc(OC)c(OC)c(OC)c3)[C@H]3C(=O)OC[C@@H]32)OCO4)ccc1[N+](=O)[O-] |  |  |  |  |  |  |  |  | inactive | inactive | inactive | inactive | inactive | Non-toxic | 
